PDI inh: inhibitors of human protein disulfide isomerase. P07237. PDI insulin aggregation turbidity, A650, 90 min. inhibition, % at 10 µM. hit rate 0.052% among 350,000. AID 588391;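 active = mean inhibition across replicates of 30% or more, whatever share of single replicates reach that level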
ERp5 inh: blocks human ERp5 reductase activity on insulin; ERp5 insulin aggregation, absorbance 650 nm, 90 min; inhibition, % at 9.99 µM; hit rate 0.05% among 350,000;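 active = mean replicate inhibition above about 25%, with every replicate also reaching it, limit read from the data, passing the limit was not always enough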
Target sequence (Q15084 whole entry, looked up): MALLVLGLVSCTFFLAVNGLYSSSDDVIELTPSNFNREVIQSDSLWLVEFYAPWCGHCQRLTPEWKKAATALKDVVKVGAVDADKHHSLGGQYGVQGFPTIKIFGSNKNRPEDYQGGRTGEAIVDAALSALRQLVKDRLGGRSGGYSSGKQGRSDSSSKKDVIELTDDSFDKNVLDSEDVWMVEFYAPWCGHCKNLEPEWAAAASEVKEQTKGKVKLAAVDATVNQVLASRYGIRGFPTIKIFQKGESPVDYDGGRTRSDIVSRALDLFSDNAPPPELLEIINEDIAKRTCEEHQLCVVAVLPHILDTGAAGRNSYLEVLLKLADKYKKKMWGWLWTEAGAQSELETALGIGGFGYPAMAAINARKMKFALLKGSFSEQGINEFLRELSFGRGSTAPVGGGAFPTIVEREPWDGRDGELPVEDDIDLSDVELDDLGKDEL
INS-1E GSIS act: GLuc luminescence reporter in INS-1E cells, primary screen for activators of glucose-dependent secretion of insulin; INS-1E GLuc reporter insulin secretion, 2-3 h; activation, % at 16.6 µM; hit rate 0.61% among 370,000; AID 743287;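 active = lowest replicate activation of at least 40%, so every replicate reaches that level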;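 note: 0% = median of neutral control wells and 100% = median of IBMX positive control wells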
S100A4 inh HTS: S100A4-myosin IIA interaction inhibition. inhibition, % at 10.7 µM. P26447. hit rate 0.14% among 360,000. S100A4/TAMRA-MyoIIA peptide fluorescence polarization. AID 652163;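 active = mean inhibition of at least 70% across replicates, with every replicate also reaching that level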
Target sequence (P26447 whole entry, looked up): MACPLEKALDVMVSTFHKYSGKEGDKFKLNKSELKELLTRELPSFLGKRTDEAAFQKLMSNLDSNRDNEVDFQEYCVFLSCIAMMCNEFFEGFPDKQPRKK
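System – human S100A4 monomer protein, biochemical binding assay · Buffer or medium – Calcium-containing HEPES buffer, pH 7.2 · Timing – 5 min between mix addition and reading · Also added – TAMRA-labelled myosin IIA heavy-chain peptide probe, 5 nM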
SIRT5 inh: sirtuin-5 (human) deacylase inhibition | hit rate 1.1% among 330,000 | inhibition, % at 15 µM | Q9NXA8 | AID 652115 | Purified SirT5, succinyl-peptide AMC, trypsin-coupled fluorescence; in the data active = inhibition above about 15%
* = called active by the depositor; ? = inconclusive; · = no result shown; ! = a repeat was not active. A selection: hits, their analogues and other compounds. The true share with any hit is near 1.5%.

SMILES	PDI inh	ERp5 inh	INS-1E GSIS act	S100A4 inh HTS	SIRT5 inh
C[C@@H]1CCCCO[C@@H](CN(C)C(=O)C2CCCCC2)[C@@H](C)CN([C@H](C)CO)C(=O)c2cc(NC(=O)Nc3cccc4ccccc34)ccc2O1	·	2	4	108*	1
COc1cccc(NC(=O)N2CC(=O)N3[C@H](CO)[C@H](c4ccc(C#CCC5CCCC5)cc4)[C@@H]3C2)c1	·	-5	-13	-5	24*
COCCNc1nc(NCc2cnc(C)cn2)c2sccc2n1	8	-1	·	3	17*
C[C@@H]1CN([C@@H](C)CO)C(=O)c2cc(NC(=O)NC3CCCCC3)ccc2O[C@@H](C)CCCCO[C@@H]1CN(C)S(=O)(=O)c1ccc(Cl)cc1	·	-4	1	1	6
O=S(=O)(c1ccc(F)cc1)N1CCCCN2[C@H](CO)[C@H](c3ccc(C#CC4CCCC4)cc3)[C@@H]2C1	·	1	·	2	23*
COc1ccccc1/C=C/c1nc(S(=O)(=O)c2ccccc2)c(N2CCC(C(N)=O)CC2)o1	6	0	-5	-9	17*
COc1ccc(CCNC(=O)COC(=O)C2CC2C)cc1OC (stereo not drawn)	-1	0	57*	0	-1
C/C=C/c1ccc([C@@H]2[C@@H](CO)N[C@@H]2CN(CC(C)C)C(=O)c2ccccn2)cc1	·	0	3	·	18*
Cc1noc(C)c1NC(=O)N[C@@H]1CC[C@H](CC(=O)NCCCN(C)C)O[C@@H]1CO	·	-1	14	10	1
COc1ccc(S(=O)(=O)Nc2ccc3c(c2)C(=O)N([C@@H](C)CO)C[C@H](C)[C@H](CN(C)CC2CC2)O3)cc1	-2	-1	7	1	27*!
C[C@H](CO)N1C[C@H](C)[C@H](CN(C)C(=O)Nc2cccc3ccccc23)Oc2ccc(NS(=O)(=O)c3cccs3)cc2C1=O	·	-1	-13	-4	-2
O=C(Nc1ccc(F)cc1)Nc1cc(OCC(F)(F)F)cc(OCC(F)(F)F)c1	4	·	128*	·	·
COc1cccc(C(=O)Nc2ccc3c(c2)C(=O)N(C)C[C@@H](OC)[C@H](C)CN[C@H](C)CO3)c1	·	2	8	5	-9
COCC#Cc1ccc2c(c1)O[C@@H](CN(C)S(=O)(=O)c1ccc(OC)cc1)[C@H](C)CN([C@H](C)CO)S2(=O)=O	·	0	-34	16	3
COc1ccc(CN2C[C@H](O)COC[C@@H]3O[C@@H](CC(=O)N(C)C)CC[C@H]32)cc1	·	1	-6	94*	9
Cc1cc2oc(=O)cc(CN3CCOCC3)c2cc1Cl	-8	0	14	5	-1
C[C@@H]1CCCCO[C@@H](CN(C)C(=O)CCCN(C)C)[C@H](C)CN([C@@H](C)CO)C(=O)c2cc(NS(=O)(=O)c3cn(C)cn3)ccc2O1	·	1	8	11	1
CN(C)CCN1CCN(C2CN(C3CCCCC3)S(=O)(=O)C2)CC1 (stereo not drawn)	·	0	2	5	-1
CC(=O)C[C@@H](O)CC(=O)[C@@H]1OC(=O)CCCCC/C=C/Cc2ccccc21	8	0	-14	-11	24*
COC(=O)c1sccc1NC(=O)c1cccs1	4	5	11	-2	·
C[C@H](CO)N1C[C@H](C)[C@@H](CN(C)S(C)(=O)=O)Oc2c(NC(=O)CCCN(C)C)cccc2C1=O	·	·	-14	·	·
COc1ccc(Cc2nc(-c3ccc(-n4cccc4)cc3)no2)cc1	·	1	5	-25	·
CCCNC(=O)N1[C@@H]2Cn3c(cccc3=O)[C@H]1[C@@H](C(=O)N1CCC(Cc3ccccc3)CC1)[C@@H]2CO	·	-2	6	-24	21*
O=C(NC1CCCCC1)[C@@H]1[C@@H](CO)[C@@H]2Cn3c(cccc3=O)[C@H]1N2CC1CCCCC1	·	-3	-15	12	19*
CC(C)(C)NC(=O)CC1C(=O)NCCN1Cc1c(F)cccc1Cl (stereo not drawn)	-1	3	-6	-5	-2
SMILES	PDI inh	ERp5 inh	INS-1E GSIS act	S100A4 inh HTS	SIRT5 inh
COC(=O)C[C@@H]1C[C@H]2c3cc(NC(=O)Cc4ccncc4)ccc3O[C@H]2[C@H](CO)O1	·	-6	0	5	15*
COc1ccc(NC(=O)N(C)C[C@H]2OCCCC[C@H](C)Oc3ccc(NC(=O)Cc4ccccc4)cc3C(=O)N([C@H](C)CO)C[C@@H]2C)cc1	·	2	-21	-3	-3
Cc1cc(C)c2nc(N3C(=O)C(O)=C(C(=O)c4ccco4)C3c3cccc(O)c3)sc2c1 (stereo not drawn)	0	-6	21	-7	17*
CC(C)(C)c1cc(OC(=O)C2CCCC2)ccc1O	10	-3	40	2	-3
COC(=O)[C@]12C[C@H](CC(=O)NCCc3ccccc3OC)C(=O)N(CCC3=CCCCC3)C1=C[C@H](C(C)(C)C)O[C@@H]2C	·	-3	41*	5	·
CCNc1nc(NC(C)CC)nc(ON=C(C)C)n1 (stereo not drawn)	-1	3	56*	0	-1
C=CS(=O)(=O)c1ccc(Oc2ccc(S(=O)(=O)C=C)cc2)cc1	?	7	83*	-9	-5
CCOC(=O)Cc1csc(NC(=O)c2ccc(C)cc2)n1	4	1	-11	-1	3
O=C1CN(Cc2ccccc2)C[C@H]2[C@@H](c3ccc(-c4ccccc4)cc3)[C@H](CO)N12	·	10	9	2	-5
O=C(c1cccs1)N(Cc1ccccn1)Cc1ccco1	-8	·	73*	·	·
O=C1CC(NS(=O)(=O)c2cccs2)CN1c1cccc(F)c1 (stereo not drawn)	-2	2	46*	9	-1
O=C(C[C@H]1CC[C@H]2[C@@H](COC[C@H](O)CN2Cc2cccc(C(F)(F)F)c2)O1)NCc1ccc(Cl)cc1	·	0	-9	-1	0
O=C(Nc1ccccc1F)N[C@H]1CC[C@H](CCNC(=O)C2CCCC2)O[C@@H]1CO	·	-2	21	-10	3
C[C@@H]1CN([C@H](C)CO)C(=O)c2cc(NC(=O)CCC(F)(F)F)ccc2O[C@H]1CN(C)C(=O)Nc1ccc(F)cc1	·	-5	10	8	0
Cc1cccc(S(=O)(=O)N(C)C[C@H]2OCc3ccccc3-c3ccccc3C(=O)N([C@@H](C)CO)C[C@H]2C)c1	·	·	-5	·	·
O=C(O)c1ccc(S(=O)(=O)NCc2ccc3c(c2)OCO3)cc1	-19	2	43*	-6	14
COc1ccc2c(c1)[C@@]1(OCCC=C[C@H]1C)C(=O)N2CC1CC1	·	11	53*	1	-3
CN(C)C(=O)[C@@H]1[C@@H](CO)[C@@H]2Cn3c(ccc(-c4ccccc4)c3=O)[C@@H]2N1Cc1ccccc1	·	8	0	14	23*
CCCNc1c(NS(=O)(=O)c2cccc(C#N)c2)c(=O)oc2ccccc12	-2	3	56*	11	0
Cc1ccc(O)c(CP(=O)(c2ccccc2)c2ccccc2)c1	-4	0	44*	-6	0
Cc1noc(C)c1NC(=O)N(C)C[C@H]1OCc2cn(nn2)CCCC(=O)N([C@H](C)CO)C[C@H]1C	·	·	7	·	·
CO[C@H]1CN(C)C(=O)c2cc(NC(=O)c3cnccn3)ccc2OC[C@@H](C)N(C)C[C@@H]1C	·	-26	3	19	1
COc1ccc(S(=O)(=O)N(C)C[C@H]2OCCCC[C@@H](C)Oc3ccc(NS(=O)(=O)c4c(C)noc4C)cc3C(=O)N([C@@H](C)CO)C[C@H]2C)cc1	·	-6	-21	-7	3
C[C@@H]1CN([C@@H](C)CO)C(=O)c2cc(NC(=O)Cc3cn(C)c4ccccc34)ccc2O[C@H]1CN(C)Cc1ccc(Cl)c(Cl)c1	·	0	0	-7	26*
CC(C)(C)C1CCC(=NNc2nc3ccccc3[nH]2)CC1 (stereo not drawn)	1	-2	-23	0	19*

Screens as filed in PubChem.
